The results in this text go back to ChEMBL document CHEMBL2062496, “Identification of a sirtuin 3 inhibitor that displays selectivity over sirtuin 1 and 2” (Eur J Med Chem, 2012).

What is called IC50 is the concentration that gives 50% inhibition.

For assay [1], the target named is T1, NAD-dependent protein deacetylase sirtuin-2 (Homo sapiens) (UniProt Q8IXJ6).
T1 sequence (whole entry): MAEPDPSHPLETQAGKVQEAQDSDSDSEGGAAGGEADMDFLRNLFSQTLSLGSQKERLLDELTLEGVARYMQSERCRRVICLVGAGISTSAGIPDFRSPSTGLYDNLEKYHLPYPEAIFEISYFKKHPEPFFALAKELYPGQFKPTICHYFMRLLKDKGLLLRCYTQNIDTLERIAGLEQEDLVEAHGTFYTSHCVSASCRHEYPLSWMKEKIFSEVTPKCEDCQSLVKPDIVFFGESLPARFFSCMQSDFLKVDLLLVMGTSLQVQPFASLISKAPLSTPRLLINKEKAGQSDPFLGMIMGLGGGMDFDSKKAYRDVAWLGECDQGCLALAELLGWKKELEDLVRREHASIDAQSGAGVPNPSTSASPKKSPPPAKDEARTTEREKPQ
Briefly: Inhibition of human SIRT2 assessed as enzyme activity using Fluor-de-Lys as substrate at 100 uM by fluorometry. An outline of the steps: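 Commercial Fluor-de-Lys kit, substrate human p53 379–382 peptide (Arg-His-Lys-Lys(Ac)). Human Sirt1 or Sirt2 was incubated with substrate, NAD+ and compound at 1 mM, also tested at 100 µM. Fluorescence scales with Lys382 deacetylation. Activity is expressed relative to control, mean ± S.E.M. of 3–4 replicates.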

Assay [2] deals with HeLa. Briefly: Cytotoxicity against human HeLa cells assessed as cell death after 48 hrs.
Assay [3] deals with NCI-H322M. As to the kind of experiment: Growth of human NCI-H322M cells assessed as cell growth at 10 uM after 48 hrs by MTT assay. (Tetrazolium dyes change colour on reduction, which living cells bring about.)
Assay [4] relates to MDA-MB-468. As to the kind of experiment: Growth of human MDA-MB-468 cells assessed as cell growth at 10 uM after 48 hrs by MTT assay. Particulars: MDA-MB-468, 48 h.
Assay [5] has as its system EKVX. Briefly: Growth inhibition of human EKVX cells assessed as cell growth at 10 uM after 48 hrs by MTT assay; values are per cent of control.
Assay [6] concerns U-251. As to the kind of experiment: Growth inhibition of human U251 cells assessed as cell growth at 10 uM after 48 hrs by MTT assay; values are per cent of control. Particulars: U-251, 48 h.
Assay [7] relates to A498. Briefly: Growth inhibition of human A498 cells assessed as cell growth at 10 uM after 48 hrs by MTT assay; values are per cent of control. Particulars: A498, 48 h.
The test system of assay [8] is MOLT-4. As to the kind of experiment: Growth inhibition of human MOLT4 cells assessed as cell growth at 10 uM after 48 hrs by MTT assay; values are per cent of control. Conditions: MOLT-4, 48 h.
Assay [9] has as its system HOP-62. As to the kind of experiment: Growth inhibition of human HOP62 cells assessed as cell growth at 10 uM after 48 hrs by MTT assay; values are per cent of control. Particulars: HOP-62, 48 h.
Assay [10] has as its system HCT-15. As to the kind of experiment: Growth inhibition of human HCT15 cells assessed as cell growth at 10 uM after 48 hrs by MTT assay; values are per cent of control. Conditions: HCT-15, 48 h.
The subject of assay [11] is 786-0. As to the kind of experiment: Growth inhibition of human 786-0 cells assessed as cell growth at 10 uM after 48 hrs by MTT assay; values are per cent of control. Particulars: 786-0, 48 h.
Assay [12] deals with BT-549. Briefly: Growth inhibition of human BT549 cells assessed as cell growth at 10 uM after 48 hrs by MTT assay; values are per cent of control. Particulars: BT-549, 48 h.
In assay [13] the test system is HCT-116. As to the kind of experiment: Growth inhibition of human HCT116 cells assessed as cell growth at 10 uM after 48 hrs by MTT assay; values are per cent of control. Conditions: HCT-116, 48 h.
The test system of assay [14] is IGROV-1. As to the kind of experiment: Growth inhibition of human IGROV1 cells assessed as cell growth at 10 uM after 48 hrs by MTT assay; values are per cent of control. Conditions: IGROV-1, 48 h.
For assay [15], the system named is RXF 393. As to the kind of experiment: Growth inhibition of human RXF393 cells assessed as cell growth at 10 uM after 48 hrs by MTT assay; values are per cent of control. Particulars: RXF 393, 48 h.
Assay [16] concerns NCI-H23. Briefly: Growth inhibition of human NCI-H23 cells assessed as cell growth at 10 uM after 48 hrs by MTT assay; values are per cent of control. Particulars: NCI-H23, 48 h.
The subject of assay [17] is UACC-257. As to the kind of experiment: Growth inhibition of human UACC257 cells assessed as cell growth at 10 uM after 48 hrs by MTT assay; values are per cent of control. Conditions: UACC-257, 48 h.
Assay [18] deals with HCC 2998. Briefly: Growth inhibition of human HCC2998 cells assessed as cell growth at 10 uM after 48 hrs by MTT assay; values are per cent of control. Conditions: HCC 2998, 48 h.
For assay [19], the system named is RPMI-8226. Briefly: Growth inhibition of human RPMI8226 cells assessed as cell growth at 10 uM after 48 hrs by MTT assay; values are per cent of control. Particulars: RPMI-8226, 48 h.
In assay [20] the test system is NCI-H460. Briefly: Growth inhibition of human NCI-H460 cells assessed as cell growth at 10 uM after 48 hrs by MTT assay; values are per cent of control. Particulars: NCI-H460, 48 h.
Assay [21] deals with Malme-3M. As to the kind of experiment: Growth inhibition of human MALME-3M cells assessed as cell growth at 10 uM after 48 hrs by MTT assay; values are per cent of control.
Assay [22] relates to SK-MEL-2. Briefly: Growth inhibition of human SK-MEL-2 cells assessed as cell growth at 10 uM after 48 hrs by MTT assay; values are per cent of control. Particulars: SK-MEL-2, 48 h.
Assay [23] has as its system SK-MEL-28. As to the kind of experiment: Growth inhibition of human SK-MEL-28 cells assessed as cell growth at 10 uM after 48 hrs by MTT assay; values are per cent of control. Conditions: SK-MEL-28, 48 h.
For assay [24], the system named is MDA-MB-231. Briefly: Growth inhibition of human MDA-MB-231 cells assessed as cell growth at 10 uM after 48 hrs by MTT assay; values are per cent of control. Conditions: MDA-MB-231, 48 h.

The source made the active and inactive calls. The calls are words filed in the database; no cut-off is given here.

On to `c1cncc(-c2cnn[nH]2)c1`, for which the inhibition entry in assay [1] was “inactive”. Moreover, the IC50 in assay [2] stood at 4.7 µM. Also, the growth, % of control at 10 µM in assay [3] was 104%; in assay [4] it was 104%; in assay [5], 76.4%; in assay [6], 111%; in assay [7], 105%; in assay [8], 101%. In addition, the growth, % of control at 10 µM is 90.9% in assay [9]; 69.2% in assay [10]; 104% in assay [11]; 97.7% in [12]; 82.4% in assay [13]; 113% in assay [14]. Moreover, the growth, % of control at 10 µM stood at 98.6% in [15]; 89.6% in assay [16]; 90.3% in assay [17]; 77.3% in assay [18]; 66.9% in assay [19]; 115% in [20]. The growth, % of control at 10 µM in [21] was found to be 99%; in [22] it was 109%; in assay [23], 106%; in [24] it was 103%.
